ChEMBL document CHEMBL1121665, “Synthesis and antiallergy activity of 4-oxo-4H-pyrido[1,2-a]thieno[2,3-d]pyrimidines” (1981)
The source made the active and inactive calls. No cut-off for these calls is given here.

Each compound was assayed on Rattus norvegicus (assay: Antiallergic activity in the rat passive cutaneous anaphylaxis at dose 5 mg/kg after ip). Conditions: route intraperitoneal.
Type: functional
Method in brief: (§1)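 Rats were immunized with ovalbumin 1 mg im plus about 10^10 Bordetella pertussis organisms (as pertussis vaccine) ip. Drug was suspended in 1% gum tragacanth/saline and given orally or ip 10–15 min before iv challenge with ovalbumin 1 mg plus 0.25% Evans blue. Wheal diameter was read 30 min later; n=5 per group; Student's t test.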

Compared with `CCCc1cc2c(=O)n3cc(-c4nnn[nH]4)ccc3nc2s1`, `CCCCc1cc2c(=O)n3cc(-c4nnn[nH]4)ccc3nc2s1` is lower in inhibition in vivo at 5 mg/kg: 100% for the first, 26% for the second.

`O=C(O)c1ccc2nc3sc(-c4ccccc4)cc3c(=O)n2c1` and `O=C(Nc1nn[nH]n1)c1ccc2nc3sc(-c4ccccc4)cc3c(=O)n2c1` are the same in inhibition in vivo at 5 mg/kg: 17% for the first, 17% for the second.

Compared with `CCCc1cc2c(=O)n3cc(C(=O)O)ccc3nc2s1`, `CCCCc1cc2c(=O)n3cc(C(=O)O)ccc3nc2s1` is lower in inhibition in vivo at 5 mg/kg: 68% for the first, 52% for the second.

First: CC(C)c1cc2c(=O)n3cc(-c4nnn[nH]4)ccc3nc2s1
Second: Cc1cc2c(=O)n3cc(-c4nnn[nH]4)ccc3nc2s1
The inhibition in vivo at 5 mg/kg of the first is lower: 28% for the first, 100% for the second.

Going from `CCc1cc2c(=O)n3cc(C(=O)O)ccc3nc2s1` to `CCc1cc2c(=O)n3cc(C(N)=O)ccc3nc2s1`, the inhibition in vivo at 5 mg/kg falls from 100% to 46%.

Going from `CCc1cc2c(=O)n3cc(C#N)ccc3nc2s1` to `Cc1cc2c(=O)n3cc(C#N)ccc3nc2s1`, the inhibition in vivo at 5 mg/kg rises from 13% to 88%.

Compared with `COC(=O)c1ccc2nc3scc(C)c3c(=O)n2c1`, `CCc1cc2c(=O)n3cc(C(=O)OC)ccc3nc2s1` is higher in inhibition in vivo at 5 mg/kg: 23% for the first, 100% for the second.

Compared with `Cc1sc2nc3ccc(C(=O)O)cn3c(=O)c2c1C`, `Cc1sc2nc3ccc(C#N)cn3c(=O)c2c1C` is lower in inhibition in vivo at 5 mg/kg: 28% for the first, 14% for the second.

`Cc1cc2c(=O)n3cc(C(=O)O)ccc3nc2s1` and `Cc1cc2c(=O)n3cc(C(N)=O)ccc3nc2s1` are the same in inhibition in vivo at 5 mg/kg: 100% for the first, 100% for the second.

Compared with `CCc1cc2c(=O)n3cc(C(=O)Nc4nn[nH]n4)ccc3nc2s1`, `CCCCc1cc2c(=O)n3cc(C(=O)Nc4nn[nH]n4)ccc3nc2s1` is lower in inhibition in vivo at 5 mg/kg: 62% for the first, 18% for the second.

Compared with `CCCCc1cc2c(=O)n3cc(C(N)=O)ccc3nc2s1`, `CC(C)c1cc2c(=O)n3cc(C(N)=O)ccc3nc2s1` is higher in inhibition in vivo at 5 mg/kg: 25% for the first, 100% for the second.

Compared with `O=c1c2cc(-c3ccccc3)sc2nc2ccc(-c3nnn[nH]3)cn12`, `CCc1cc2c(=O)n3cc(-c4nnn[nH]4)ccc3nc2s1` is higher in inhibition in vivo at 5 mg/kg: 84% for the first, 97% for the second.

First: Cc1sc2nc3ccc(-c4nnn[nH]4)cn3c(=O)c2c1C
Second: Cc1sc2nc3ccc(C(=O)Nc4nn[nH]n4)cn3c(=O)c2c1C
The inhibition in vivo at 5 mg/kg of the first is lower: 30% for the first, 94% for the second.

First: CC(C)c1cc2c(=O)n3cc(C(=O)Nc4nn[nH]n4)ccc3nc2s1
Second: Cc1cc2c(=O)n3cc(C(=O)Nc4nn[nH]n4)ccc3nc2s1
The inhibition in vivo at 5 mg/kg of the first is higher: 30% for the first, 25% for the second.

First: CCOC(=O)c1ccc2nc3sc(C(C)C)cc3c(=O)n2c1
Second: CC(C)c1cc2c(=O)n3cc(C(=O)O)ccc3nc2s1
The inhibition in vivo at 5 mg/kg of the first is lower: 63% for the first, 100% for the second.

The compounds below were run on Rattus norvegicus (assay: Compound was tested for antiallergic activity in the rat passive cutaneous anaphylaxis at dose 1-2 mg/kg after iv administration; Inactive). Conditions: not given.
Type: functional, organism-based

With `O=C(O)c1cc(=O)c2c(OCC(O)COc3cccc4oc(C(=O)O)cc(=O)c34)cccc2o1` the ID50 was “inactive”.

These compounds were tested on Rattus norvegicus (assay: Compound was tested for antiallergic activity in the rat passive cutaneous anaphylaxis at dose 0.5 mg/kg after po). Conditions: not given.
Type: functional
Method in brief: as §1

Going from `CCc1cc2c(=O)n3cc(C(=O)O)ccc3nc2s1` to `CCc1cc2c(=O)n3cc(-c4nnn[nH]4)ccc3nc2s1`, the inhibition in vivo at 0.5 mg/kg falls from 69% to 38%.

The compounds below were run on Rattus norvegicus (assay: Compound was tested for antiallergic activity in the rat passive cutaneous anaphylaxis, after intravenous administration). Conditions: read-out: ID50 (the source's name).
Type: functional
Method in brief: (§2)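 Ovalbumin/pertussis-immunized rat antiserum was titrated intradermally on the back 48 h before challenge. Compound was given iv, dissolved directly in the challenge solution (ovalbumin 1 mg in 1 mL saline, 0.25% Evans blue), with slight molar excess NaHCO3 if needed. Wheal diameter was measured 30 min later. Percent inhibition was taken at the highest antiserum level versus control, corrected for the extrapolated base value; groups of five.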

`O=C1c2ccccc2S(=O)(=O)c2cc(-c3nn[nH]n3)ccc21` [DOXANTRAZOLE] showed an ED50 of 1.5 mg/kg.

These compounds were tested on Rattus norvegicus (assay: Compound was tested for antiallergic activity in the rat passive cutaneous anaphylaxis at dose 0.1 mg/kg after intravenous administration). Conditions: not given.
Type: functional
Method in brief: as §2

First: CCc1cc2c(=O)n3cc(C(=O)O)ccc3nc2s1
Second: CCc1cc2c(=O)n3cc(-c4nnn[nH]4)ccc3nc2s1
The inhibition in vivo at 0.1 mg/kg of the first is lower: 33% for the first, 56% for the second.

These compounds were tested on Rattus norvegicus (assay: Compound was tested for antiallergic activity in the rat passive cutaneous anaphylaxis at dose 5 mg/kg after ip; No significant activity). Conditions: not given.
Type: functional, organism-based
Parameters: dose 5 mg/kg
Method in brief: as §1

With `CCOC(=O)c1sc2nc3ccc(C(=O)OC)cn3c(=O)c2c1C` the inhibition was “No significant activity”.

The compounds below were run on Rattus norvegicus (assay: Compound was tested for antiallergic activity in the rat passive cutaneous anaphylaxis at dose 5 mg/kg after po). Conditions: not given.
Type: functional
Method in brief: as §1

Compared with `CCCc1cc2c(=O)n3cc(-c4nnn[nH]4)ccc3nc2s1`, `Cc1sc2nc3ccc(-c4nnn[nH]4)cn3c(=O)c2c1C` is lower in inhibition in vivo at 5 mg/kg: 67% for the first, 21% for the second.

Compared with `O=C(O)c1ccc2nc3sc(-c4ccccc4)cc3c(=O)n2c1`, `Cc1cc2c(=O)n3cc(C(=O)O)ccc3nc2s1` is higher in inhibition in vivo at 5 mg/kg: 17% for the first, 62% for the second.

Going from `CCc1cc2c(=O)n3cc(C(=O)OC)ccc3nc2s1` to `Cc1cc2c(=O)n3cc(C(N)=O)ccc3nc2s1`, the inhibition in vivo at 5 mg/kg falls from 75% to 38%.

Work on `Cc1cc2c(=O)n3cc(C#N)ccc3nc2s1` yielded an inhibition in vivo at 5 mg/kg of 100%.

The compounds below were run on Rattus norvegicus (assay: Compound was tested for antiallergic activity in the rat passive cutaneous anaphylaxis at dose 5 mg/kg after po; No significant activity). Conditions: not given.
Type: functional, organism-based
Parameters: dose 5 mg/kg
Method in brief: as §1

`CCc1cc2c(=O)n3cc(C#N)ccc3nc2s1` was tested, and the inhibition was “No significant activity”.
`CCc1cc2c(=O)n3cc(C(N)=O)ccc3nc2s1` was tested, and the inhibition was “No significant activity”.
For `Cc1sc2nc3ccc(C(=O)O)cn3c(=O)c2c1C`, the inhibition was “No significant activity”.
With `CCc1cc2c(=O)n3cc(C(=O)Nc4nn[nH]n4)ccc3nc2s1` the inhibition was “No significant activity”.
For `CCCCc1cc2c(=O)n3cc(C(N)=O)ccc3nc2s1`, the inhibition was “No significant activity”.
For `O=c1c2cc(-c3ccccc3)sc2nc2ccc(-c3nnn[nH]3)cn12`, the inhibition was “No significant activity”.
`Cc1sc2nc3ccc(C(=O)Nc4nn[nH]n4)cn3c(=O)c2c1C` was tested, and the inhibition was “No significant activity”.
With `Cc1cc2c(=O)n3cc(C(=O)Nc4nn[nH]n4)ccc3nc2s1` the inhibition was “No significant activity”.
For `O=C(Nc1nn[nH]n1)c1ccc2nc3sc(-c4ccccc4)cc3c(=O)n2c1`, the inhibition was “No significant activity”.
`Cc1cc2c(=O)n3cc(-c4nnn[nH]4)ccc3nc2s1` was tested, and the inhibition was “No significant activity”.

These compounds were tested on Rattus norvegicus (assay: Compound was tested for antiallergic activity in the rat passive cutaneous anaphylaxis at dose 1 mg/kg after po). Conditions: not given.
Type: functional
Method in brief: as §1

Compound `CCCc1cc2c(=O)n3cc(C(=O)O)ccc3nc2s1` has an inhibition in vivo at 1 mg/kg of 18%.

These compounds were tested on Rattus norvegicus (assay: Compound was tested for antiallergic activity in the rat passive cutaneous anaphylaxis, after peroral administration). Conditions: po, read-out: ID50 (the source's name).
Type: functional
Method in brief: as §1

Work on `O=C1c2ccccc2S(=O)(=O)c2cc(-c3nn[nH]n3)ccc21` [DOXANTRAZOLE] yielded an ED50 of 5 mg/kg.
